# In the library only some 0.75% were active in any assay of this set; here they are far more common.
# TbHK1 inh: T. brucei hexokinase 1 inhibition. recombinant TbHK1, G6PDH-coupled NADH A340. inhibition, % at 10 µM. hit rate 0.11% among 220,000. AID 1430;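 active means inhibition of 50% or more in the single-dose primary screen; inactive means inhibition below 50%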
# Mdm2 ligase inh: inhibitors of human Mdm2 E3 ubiquitin ligase. Q00987. cell-based MDM2 ubiquitination luciferase reporter, 2 h; 0 = plate control, 100 = twice control, blank-subtracted. signal enhancement, % at 5 µM. hit rate 0.11% among 210,000. AID 1230;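 active means signal enhancement of 30% or more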;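 further: luminescence tracks abundance of the self-degrading MDM2-luciferase fusion protein; higher signal means inhibition of MDM2 E3 ligase activity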
#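 Test system: stable mammalian line carrying autodegrading MDM2–luciferase fusion reporter; quantity: 2000 cells in each well; times: 4 h cell settling then 2 h compound exposure, 37 °C; detection: luminescence with SteadyLite reagent, 15 min at room temperature; evaluation: percent signal gain over controls, blank-subtracted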
# Rad51 HR inh: Rad51 (human) homologous recombination inhibition | AID 1385 | hRad51 DNA strand exchange, fluorescence dequenching | hit rate 0.085% among 200,000 | inhibition, % at 10 µM;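 active means inhibition above 40% at the single screening dose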;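 further: 0% = DMSO control wells and 100% = blanks with heterologous ssDNA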
#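 Read-out basis: percent inhibition relative to plate controls and blanks / Assay system: human Rad51 nucleoprotein filaments preassembled on unlabelled ssDNA / Timing: filaments 15 min 37 °C, then compound 30 min / Control set: per-plate controls and blanks / Technique: fluorescence dequenching at 485/520 nm / Compound: 10 µM final, single point / Also added: Fluorescein- and BHQ1-tagged 47-mer duplex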
# NCF1 inh: p47phox (human) inhibition. p47phox/p22phox peptide binding, fluorescence polarization, 2 h. inhibition, % at 24.7 µM. P14598. hit rate 0.53% among 220,000. AID 1274;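 active means inhibition above about 30%, limit read from the data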;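 further: 0% = p47phox with labelled peptide and 100% = labelled peptide alone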
# Target sequence (P14598 whole entry, looked up): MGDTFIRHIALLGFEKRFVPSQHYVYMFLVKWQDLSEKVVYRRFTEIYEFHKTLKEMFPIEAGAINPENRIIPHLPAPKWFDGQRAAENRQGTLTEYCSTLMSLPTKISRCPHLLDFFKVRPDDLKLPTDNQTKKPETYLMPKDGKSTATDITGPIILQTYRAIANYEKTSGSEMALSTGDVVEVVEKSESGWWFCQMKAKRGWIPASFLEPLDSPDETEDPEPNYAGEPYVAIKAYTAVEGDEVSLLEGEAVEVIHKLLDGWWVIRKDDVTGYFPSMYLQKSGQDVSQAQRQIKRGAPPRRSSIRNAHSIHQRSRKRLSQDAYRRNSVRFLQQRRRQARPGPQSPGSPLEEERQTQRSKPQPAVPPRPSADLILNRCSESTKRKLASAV
# * hit, by the source's call; x = no result shown.
SMILES,TbHK1 inh,Mdm2 ligase inh,Rad51 HR inh,NCF1 inh
COc1ccc(N(CC(=O)N2CCN(c3ccccc3)CC2)S(=O)(=O)c2c(C)noc2C)cc1,-17,-11,5,-13
Cc1cc(OC(C)C(N)=O)nc(-c2ccccc2)n1 (stereo not drawn),-5,9,-35,-2
COc1ccc(NC(=O)Cn2nnc(-c3ccccc3F)n2)cc1,-1,-1,3,54*
COC(=O)c1c(SCc2ccc(C#N)cc2)nc(=O)[nH]c1C,-4,-10,4,-16
CCCCCCCCCCCCCCCC[n+]1ccc(C(N)=O)cc1,64*,-12,4,101*
O=C(Nc1ccccn1)c1cc2cc([N+](=O)[O-])ccc2s1,-8,-33,11,11
CC12CC3CC(C)(C1)CC(CN1CCOCC1)(C3)C2,2,-2,-4,39*
CCOC(=O)C1=NOC(C(=O)NN(C)c2ncc(C(F)(F)F)cc2Cl)C1 (stereo not drawn),-5,4,-1,-6
CCN(CC(=O)NCCc1ccc(F)cc1)Cc1nc2ccccc2c(=O)[nH]1,-6,x,46*,-9
O=C(Nc1nc2c(F)cc(F)cc2s1)C1CC(=O)N(Cc2ccco2)C1 (stereo not drawn),-5,-15,-2,-11
COCC(=O)N(C)c1nnc(-c2ccc([N+](=O)[O-])cc2)s1,-5,-1,5,35*
C=CCn1c(SCC(=O)c2[nH]c(C)c(C(C)=O)c2C)nnc1-c1ccncc1,-13,4,2,-8
C=CCn1c(SCC(=O)c2[nH]c(C)c(C(=O)OC)c2C)nc2scc(-c3ccc(OC)c(OC)c3)c2c1=O,-19,-12,2,36*
C[n+]1nc(Nc2cccc(F)c2)sc1-c1ccc(C(=O)O)cc1,-13,7,x,5
CCOC(=O)C1=C(c2cccc(Oc3ccccc3)c2)NC(=S)NC1C (stereo not drawn),-3,3,-13,-6
O=C(CCc1nnc(CCCCc2ccccc2)o1)N1CCCCC1CCO (stereo not drawn),1,-7,x,-2
COc1ccc(NS(=O)(=O)c2cc(NC(=O)c3cnc(C)cn3)ccc2N2CCCC2)cc1,8,-6,8,-45
CC(C)(O)C1Cc2cc(/C=C/C(=O)O)c(O)cc2O1 (stereo not drawn),-10,-1,-2,85*
COC(=O)/C(=C\Nc1ccc(Cl)cc1Cl)NC(=O)c1ccc(OC)cc1,-41,x,-6,-8
CCOCCCNC(=O)CN(c1cc([N+](=O)[O-])ccc1OC)S(C)(=O)=O,-2,-9,3,-9
C[C@@H]1CN=C2N(CCNC(=O)CCC3CCCCC3)[C@H](Cc3ccc(O)cc3)CN21,11,x,3,4
NS(=O)(=O)c1ccc(-c2ccc(/C=C3\SC(=S)N(C4CCS(=O)(=O)C4)C3=O)o2)cc1 (stereo not drawn),-4,-4,-120,36*
c1ccc(-c2nc(N3CCN(c4ccccc4)CC3)nc(-n3ccnc3)n2)cc1,1,1,-1,58*
CC(=O)CSc1nnc(-c2cnccn2)n1-c1ccccc1,-2,-1,x,40*
Cc1ccccc1NC(=O)c1sc(Cl)nc1-c1ccccc1,-3,-9,10,68*
SMILES,TbHK1 inh,Mdm2 ligase inh,Rad51 HR inh,NCF1 inh
CN(C)/C=N/c1nc(-c2ccc3c(c2)OCO3)cs1,-7,-9,-5,-7
N#Cc1nc(COc2ccc(F)cc2)oc1N1CCC(Cc2ccccc2)CC1,10,-7,x,50*
CC(=O)Nc1cccc(NC(=O)C(=O)c2cn(CC(=O)N3CCCCC3)c3ccccc23)c1,-21,-15,-6,-29
Cc1[nH]c2c(ccc3ccccc32)c1C1C(CCN)C1(C)C (stereo not drawn),-9,-12,8,60*
CCOC(=O)C1=C(Cc2ccc(OC)cc2)C(=O)c2ccccc2C1=O,28,0,x,93*
Cc1nn(Cc2ccccc2)c(C)c1NC(=O)CCCn1nc(C)c([N+](=O)[O-])c1C,-1,-15,0,2
COc1ccc(NC(=S)NCCCN2CCOCC2)cc1,-9,-8,4,-14
C/C(=N/NC(=O)c1ccc(C)nc1)c1ccc2c(c1)CCCC2,-5,-3,30,4
O=c1[nH]nc(-c2ccc(F)cc2)cc1Cc1ccc(F)cc1,-3,-7,12,37*
O=S(=O)([N-]c1nc2ccccc2nc1-n1cc[n+](Cc2ccccc2)c1)c1ccc(Cl)cc1,-6,-3,-29,-16
Cc1ccc(-c2csc(NC(=O)CSc3nc4ccccc4c(=O)n3CCCN(C)C)n2)cc1,11,-9,-151,37*
O=C(NCCN1CCOCC1)c1ccc2c(c1)N(Cc1ccccc1F)C(=O)c1ccccc1S2,-7,-9,-6,-14
O=S(=O)(c1ccc(-c2nnc(SCc3ccccc3)o2)cc1)N1CCCC1,2,-13,1,42*
COc1ccc(-n2nc(C(=O)Nc3nc4ccc(OC)cc4s3)c3ccccc3c2=O)cc1,-27,-13,-2,38*

# Screens (PubChem)
